Experiments:
[1] = In vivo metabolic stability, mouse blood 5 min pi, without or with PA; set-up: species or system Swiss albino mice; conditions: peripheral mouse blood, HPLC; for Intact radiopeptide, 5 min pi (+ phosphoramidon): PA coinjected, n=2; for Intact radiopeptide, 5 min pi: radioligand alone, n=3
How it was run: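 Healthy male Swiss albino mice (30 ± 5 g) were injected with the 177Lu-labelled test peptide alone (n = 3) or with coinjected phosphoramidon (n = 2). Blood was collected at 5 min pi and analysed by HPLC radiochromatography for the percentage of intact radioligand.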

PC-3 xenografts [2] = assay: Influence of injected peptide dose on biodistribution; assay type: in vivo, BALB/c nu/nu mice; conditions: 750 pmol in comparison to 50 pmol, 1 hr pi
How it was run: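 PC-3-xenografted BALB/c nu/nu mice (17 ± 2 g; tumours 0.19 ± 0.06 g) were injected with 80 kBq of the 177Lu-labelled test peptide at a total peptide dose of 50, 100, 250, 500 or 750 pmol/animal, with phosphoramidon coinjection. Tumour and organ uptake were measured at 1 hr pi; tumour slices were also examined by ex vivo autoradiography.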

PC-3 xenografts [3] = assay: Experimental in vivo therapy; set-up: species or system BALB/c nu/nu mice
PC-3 xenografts [4] = assay: Biodistribution over time; assay type: in vivo, BALB/c nu/nu mice; conditions: 24 hr pi vs peak at 1 hr pi, 100 pmol
How it was run: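 PC-3-xenografted BALB/c nu/nu mice received the 177Lu-labelled test peptide (80 kBq, 100 pmol/animal, 100 μl) with coinjected NEP inhibitor phosphoramidon. Animals were euthanized at 0.5, 1, 2, 4, 24, 48 and 90 hr pi, and tumour and organ activity uptake were measured.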

PC-3 xenografts [5] = assay: Dosimetry estimates; set-up: species or system BALB/c nu/nu mice; conditions: per 60 MBq treatment cycle (200 pmol)
How it was run: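 Organ absorbed doses were estimated for a 100 pmol injection of the 177Lu-labelled test peptide. The estimate used time-course biodistribution data from PC-3-xenografted nude mice and a MOBY-phantom dosimetry model. Other peptide masses were scaled by the ratio of 1 hr uptake at 50–250 pmol to the 100 pmol 1 hr uptake; uptake versus mass was fitted with exponential curves. Doses were expressed per 60 MBq cycle.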

PC-3 xenografts [6] = assay: Influence of PA coinjection on biodistribution; assay type: in vivo, BALB/c nu/nu mice; conditions: 1 hr pi

With `CC(C)C[C@H](NC(=O)C[C@H](O)[C@H](CC(C)C)NC(=O)[C@H](Cc1c[nH]cn1)NC(=O)CNC(=O)[C@@H](NC(=O)[C@H](C)NC(=O)[C@H](Cc1c[nH]c2ccccc12)NC(=O)[C@H](CCC(N)=O)NC(=O)[C@@H](Cc1ccccc1)NC(=O)COCCOCCNC(=O)CN1CCN(CC(=O)O)CCN(CC(=O)O)CCN(CC(=O)O)CC1)C(C)C)C(N)=O` [^177Lu-DOTA-PEG2-RM26, metal not drawn] the “Intact radiopeptide, 5 min pi (+ phosphoramidon)” value [1] was > 96% and the “Intact radiopeptide, 5 min pi” value [1] was 64.7 ± 4.6%.
In the case of `CC(C)C[C@H](NC(=O)C[C@H](O)[C@H](CC(C)C)NC(=O)[C@H](Cc1c[nH]cn1)NC(=O)CNC(=O)[C@@H](NC(=O)[C@H](C)NC(=O)[C@H](Cc1c[nH]c2ccccc12)NC(=O)[C@H](CCC(N)=O)NC(=O)[C@@H](Cc1ccccc1)NC(=O)COCCOCCNC(=O)CCC(C(=O)O)N1CCN(CC(=O)O)CCN(CC(=O)O)CCN(CC(=O)O)CC1)C(C)C)C(N)=O` (stereo partly drawn) [^177Lu-DOTAGA-PEG2-RM26, metal not drawn], the “Decrease of tumor uptake” value (PC-3 xenografts [2]) is reported as “threefold”, the “Median survival compared with controls” value (PC-3 xenografts [3]; 6 cycles iv every second day, n=11-12) is reported as “significant prolongation of median survival” and the Tumor growth (PC-3 xenografts [3]; 6 cycles, 200 pmol/60 MBq, +PA) is reported as “significant inhibition of tumor growth”. For the same molecule, the “Decrease of tumor uptake” value (PC-3 xenografts [4]) was “fourfold”, the “Estimated absorbed dose to the kidneys” value (PC-3 xenografts [5]) was 5 Gy and the “Estimated absorbed dose to the tumor” value (PC-3 xenografts [5]) was 11 Gy. For the same molecule, the “Increase of pancreatic uptake with PA” value (PC-3 xenografts [6]; 50 pmol, PA vs control) was “threefold”, the “Increase of tumor uptake with PA” value (PC-3 xenografts [6]; 50 pmol, PA vs control) was 1.6 fold and the “Amplification of tumor uptake with PA” value (PC-3 xenografts [6]; PA coinjection) was 60%. The “Intact radiopeptide, 5 min pi (+ phosphoramidon)” value [1] was > 98% and the “Intact radiopeptide, 5 min pi” value [1] was 70.7 ± 3.1%.
With `CC(C)C[C@H](NC(=O)C[C@H](O)[C@H](CC(C)C)NC(=O)[C@H](Cc1c[nH]cn1)NC(=O)CNC(=O)[C@@H](NC(=O)[C@H](C)NC(=O)[C@H](Cc1c[nH]c2ccccc12)NC(=O)[C@H](CCC(N)=O)NC(=O)[C@@H](Cc1ccccc1)NC(=O)COCCOCCNC(=O)CCC(C(=O)O)N1CCN(CC(=O)O)CCN(CC(=O)O)CC1)C(C)C)C(N)=O` (stereo partly drawn) [^177Lu-NODAGA-PEG2-RM26, metal not drawn] the “Intact radiopeptide, 5 min pi (+ phosphoramidon)” value [1] was > 96% and the “Intact radiopeptide, 5 min pi” value [1] was 64.0 ± 2.0%.

Source: article PMC6852655 (International Journal of Cancer, 2019)
